BasE inh: BasE siderophore enzyme inhibitors, primary screen, biochemical, Acinetobacter baumannii ATCC 17978, fluorescence polarization. purified BasE, fluorescence polarization binding displacement. inhibition, % (test concentration not listed). hit rate 0.1% among 84,000. AID 485350, 2010; in the data active = inhibition above about 25%, passing the limit was not always enough;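 note: 0% = negative plate control signal and 100% = positive plate control signal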
KSHV LANA nucl: inhibitors of KSHV LANA-nucleosome binding, primary screen, biochemical, fluorescence polarization, FITC-LANA1-23, chicken nucleosomes; FITC-LANA1-23 / chicken nucleosome fluorescence polarization; hits give low values; z-score (concentration not given with the values); hit rate 0.3% among 51,000; AID 720717, 2013;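 active = both repeat wells score below -2 in polarization z-score versus plate sample wells, excluding overly bright wells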
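Test system: purified chicken nucleosomes with FITC-labelled LANA N-terminal peptide (1-23); Input: 240 nM purified chicken nucleosomes (480 nM peptide binding sites), final; Medium: TEN-BT buffer, pH 7.5; Timing: 10–45 min, room temperature; Technique: fluorescence polarization, 480 nm excitation, 535 nm parallel and perpendicular emission; Replication: duplicates.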
Starred values were filed as active, the others as inactive; ! = not active in a repeat. A selection: hits, their analogues and other compounds. The true share with any hit is near 0.3%.

Cc1ccc(OC(=O)N(C)C)c(CN(C)C)c1 was read as BasE inh 0 and KSHV LANA nucl 0.19.
`C=CCn1cc(C=C2C(=O)NC(=O)NC2=O)c2ccccc21` gave BasE inh 4 and KSHV LANA nucl -2.5*.
`C=CCN1C(=O)/C(=C\c2ccc(N(CC)CC)cc2)C(=O)NC1=S` gave BasE inh 2 and KSHV LANA nucl -0.18.
Screening CN1C(=O)/C(=C/c2ccc(I)o2)C(=O)NC1=S returned BasE inh 41* and KSHV LANA nucl 0.57.
For CC[C@@]1(O)C[C@H](O[C@H]2C[C@H](N(C)C)[C@H](O)[C@H](C)O2)c2c(cc3c(c2O)C(=O)c2c(O)ccc(O)c2C3=O)[C@H]1C(=O)OC the results were BasE inh 5 and KSHV LANA nucl -2.8*.
`CN1CCc2c(C#N)c(N)n(N)c(=S)c2C1` gave BasE inh 42 and KSHV LANA nucl -3.8*.
`N=C1SC2CS(=O)(=O)CC2N1Cc1ccccc1Cl` (stereo unspecified) gave BasE inh 2 and KSHV LANA nucl -1.6.
Screening Cc1ccc(C=C(C#N)C#N)o1 returned BasE inh 4 and KSHV LANA nucl -0.56.
`Cc1cccc(CC(=O)N2CCC3(CC2)OCCO3)c1` gave BasE inh 3 and KSHV LANA nucl -0.94.
CCN1CCN(c2ccc(N)cc2)CC1 was read as KSHV LANA nucl -2.9*.
CC(C#N)N1CCN(c2ccc(F)cc2)CC1 (stereo unspecified) was read as BasE inh -1.
`COc1ccc(C2=NC3(CCNCC3)NC2=S)cc1` gave BasE inh -4 and KSHV LANA nucl 2.4.
Screening CN1CCc2c(C#N)c(Cl)nc(NCc3ccccc3)c2C1 returned BasE inh 2 and KSHV LANA nucl 0.063.
`CCn1nc(-c2ccccc2)nc2c(=O)n(C)c(=O)nc1-2` gave BasE inh 8 and KSHV LANA nucl -9.3*.
For Cc1nc2ccccc2c(C)c1CC(=O)N1CCN(CCOc2ccccc2)CC1 the results were BasE inh 2.
CCn1cc(C=C2C(=O)NC(=O)NC2=O)c2ccccc21 was read as BasE inh 2 and KSHV LANA nucl -3.2*.
For C[C@@]12C[C@H](O)CCN1CCc1ccccc12 the results were BasE inh 6 and KSHV LANA nucl -2.4*.
`COc1ccc2c(c1OC)C(=O)OC2C1c2cc3c(cc2CCN1C)OCO3` (stereo unspecified) gave BasE inh -2 and KSHV LANA nucl -0.68.
Screening c1ccc(OCC2CCCN3CCCCC23)nc1 (stereo unspecified) returned BasE inh 2 and KSHV LANA nucl -1.
`CN(C)C(=O)Oc1cccc2cccnc12` gave BasE inh 0 and KSHV LANA nucl -0.69.
Screening CN1CCN(c2ccc(N)cc2)CC1 returned BasE inh 0.
Screening S=C=NCC1CCCO1 (stereo unspecified) returned BasE inh 2.
`C=C(C)Cc1c(C)nc(-c2ccc(C)c(Cl)c2)nc1OC(=O)N(C)C` gave KSHV LANA nucl -0.29.
Screening Cc1cc(/N=c2/c3nnnn3c3ccccc3n2C2(O)C(=O)NC(=O)NC2=O)n(-c2ccccc2)n1 returned BasE inh 2.
